Data set [1] relates to K562. Put plainly: Cytotoxicity against human K562 cells assessed as growth inhibition at 10 to 100 uM after 24 to 72 hrs by trypan blue exclusion assay. It counts as functional, cell-based. In outline:
(§1)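 Trypan blue counting of proliferation (cells/mL) and viability. Exponential-phase cells were seeded at 200,000 cells/mL in RPMI 1640 with 10% heat-inactivated FCS at 37 °C and 5% CO2. They were treated from 50 mM DMSO stocks against DMSO-matched controls and read at 24, 48 and 72 h (PBMCs at 24 and 48 h).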

Data set [2] addresses T1, Nuclear factor NF-kappa-B complex (Homo sapiens) (UniProt Q00653+P19838+Q04206). The data set is described as follows: Inhibition of NF-kappaB transactivation in TNF-alpha-stimulated human K562 cells at 10 to 100 uM preincubated for 2 hrs followed by TNF-alpha challenge measured after 6 hrs by dual luciferase reporter gene assay. It is filed as cell-based. Put shortly:
(§2)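 Cells co-transfected with 5 µg of a firefly luciferase reporter carrying five consensus NF-κB sites plus 5 µg of a Renilla TK control plasmid. 24 h later, compound for 2 h, then ± 20 ng/ml TNF-α for 6 h more. Firefly:Renilla ratio, TNF-α-only cells set to 100%. Three independent measurements in quadruplicate.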

Data set [3] has as its system Jurkat. The data set is described as follows: Cytotoxicity against human Jurkat cells assessed as growth inhibition at 10 uM after 48 hrs by trypan blue exclusion assay. It counts as functional, cell-based. In outline: as §1
Data set [4] has as its system Jurkat. Put plainly: Cytotoxicity against human Jurkat cells assessed as growth inhibition at 25 uM after 24 hrs by trypan blue exclusion assay. It is filed as functional, cell-based. In outline:
as §1

Data set [5] concerns K652. The data set is described as follows: Cytotoxicity against human […] cells assessed as growth inhibition at 25 uM after 24 hrs by trypan blue exclusion assay. It is filed as functional, cell-based. Put shortly:
as §1

Data set [6] has as its system Jurkat. The data set is described as follows: Cytotoxicity against human Jurkat cells assessed as growth inhibition at 50 uM after 24 to 72 hrs by trypan blue exclusion assay. It is filed as functional, cell-based. In outline: as §1
Data set [7] deals with Jurkat. The data set is described as follows: Cytotoxicity against human Jurkat cells assessed as reduction of cell viability at 50 uM after 24 hrs by trypan blue exclusion assay. It is filed as functional, cell-based. In outline: as §1
For data set [8], the system named is Jurkat. Put plainly: Cell cycle arrest in human Jurkat cells assessed as accumulation at G0/G1 phase at 50 uM at 8 hrs by propidium iodide staining-based flow cytometric analysis. It counts as functional. In outline:
(§3)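 Cells in exponential phase at 200,000 cells/mL in RPMI 1640 with 10% heat-inactivated FCS, 37 °C, 5% CO2, treated from DMSO stocks alongside DMSO vehicle controls. Cell cycle distribution was analysed at time points between 8 and 72 h.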

Data set [9] can be described thus: Cell cycle arrest in human […] cells assessed as accumulation at G0/G1 phase at 25 uM measured at 24 hrs by propidium iodide staining-based flow cytometric analysis. It is filed as functional. In outline: as §3
Data set [10] deals with PBMC. Put plainly: Cytotoxicity against human PBMC assessed as effect on cell viability at >100 uM after 24 to 48 hrs by trypan blue exclusion assay. It is filed as cell-based. Put shortly:
as §1

In data set [11] the target is T1, Nuclear factor NF-kappa-B complex (Homo sapiens). The data set is described as follows: Inhibition of NF-kappaB transactivation in TNF-alpha-stimulated human K562 cells preincubated for 2 hrs followed by TNF-alpha challenge measured after 6 hrs by dual luciferase reporter gene assay. It counts as cell-based. Put shortly:
as §2

Data set [12] has the same target. The data set is described as follows: Inhibition of NF-kappaB transactivation in TNF-alpha-stimulated human Jurkat cells preincubated for 2 hrs followed by TNF-alpha challenge measured after 6 hrs by dual luciferase reporter gene assay. It is filed as cell-based. Put shortly:
as §2

The target is the same in data set [13]. The data set is described as follows: Inhibition of NF-kappaB in human K562 cells assessed as reduction of TNF-alpha-induced ICAM1 mRNA expression preincubated for 2 hrs followed by TNF-alpha challenge measured after 6 hrs by qRT-PCR analysis. It counts as cell-based. In outline:
(§4)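 K-562 cells given compound for 2 h, then cultured ± 20 ng/ml TNF-α for 6 h. Total RNA analysed by qRT-PCR with ICAM1- and CFLAR-specific primers, expressed as target/β-actin mRNA ratio; mean ± SD of 3 independent experiments.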

Data set [14] shares this target. Put plainly: Inhibition of NF-kappaB in human K562 cells assessed as reduction of TNF-alpha-induced CFLAR mRNA expression preincubated for 2 hrs followed by TNF-alpha challenge measured after 6 hrs by qRT-PCR analysis. It is filed as cell-based. Put shortly: as §4
Data set [15] has as its target T2, Nuclear factor NF-kappa-B p105 subunit (Homo sapiens) (UniProt P19838).
T2 sequence (whole entry): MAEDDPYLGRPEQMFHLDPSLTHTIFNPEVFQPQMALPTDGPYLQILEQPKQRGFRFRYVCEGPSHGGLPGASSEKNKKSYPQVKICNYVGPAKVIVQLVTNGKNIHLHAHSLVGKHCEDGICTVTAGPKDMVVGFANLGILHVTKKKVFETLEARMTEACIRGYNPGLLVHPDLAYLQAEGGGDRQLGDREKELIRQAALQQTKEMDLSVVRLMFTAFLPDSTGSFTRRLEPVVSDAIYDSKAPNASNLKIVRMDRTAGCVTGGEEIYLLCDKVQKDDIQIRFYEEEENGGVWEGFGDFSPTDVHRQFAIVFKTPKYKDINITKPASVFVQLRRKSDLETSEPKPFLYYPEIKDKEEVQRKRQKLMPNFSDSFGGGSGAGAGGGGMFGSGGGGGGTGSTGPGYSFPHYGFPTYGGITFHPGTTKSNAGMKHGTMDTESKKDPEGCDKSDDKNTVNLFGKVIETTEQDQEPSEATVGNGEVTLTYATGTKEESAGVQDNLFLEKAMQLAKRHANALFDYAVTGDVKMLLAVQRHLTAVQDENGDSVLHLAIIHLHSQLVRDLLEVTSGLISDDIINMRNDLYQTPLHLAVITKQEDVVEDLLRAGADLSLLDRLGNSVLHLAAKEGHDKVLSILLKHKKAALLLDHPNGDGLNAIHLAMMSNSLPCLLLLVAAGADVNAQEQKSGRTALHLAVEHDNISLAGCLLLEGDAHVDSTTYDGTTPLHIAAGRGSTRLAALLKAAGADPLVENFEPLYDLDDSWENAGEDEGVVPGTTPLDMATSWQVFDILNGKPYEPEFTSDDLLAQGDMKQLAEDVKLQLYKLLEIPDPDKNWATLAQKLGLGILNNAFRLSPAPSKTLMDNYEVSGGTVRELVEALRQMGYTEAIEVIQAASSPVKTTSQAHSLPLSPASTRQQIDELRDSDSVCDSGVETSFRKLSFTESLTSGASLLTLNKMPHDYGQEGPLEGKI
Put plainly: Inhibition of NF-kappaB p50 subunit translocation from cytoplasm to nucleus in TNF-alpha-stimulated human Jurkat cells at 40 uM preincubated for 2 hrs followed by TNF-alpha challenge measured after 2 to 90 mins by Western blot analysis. It is filed as cell-based. Put shortly: (§5)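 JURKAT cells pretreated 2 h with 40 µM compound, then ± 20 ng/ml TNF-α for the indicated times. Cytoplasmic and nuclear fractions immunoblotted; loading and fraction purity checked with lamin B and α-tubulin. Blots representative of three independent experiments.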

In data set [16] the target is Transcription factor p65 (Homo sapiens) (UniProt Q04206). The data set is described as follows: Inhibition of NF-kappaB p65 subunit translocation from cytoplasm to nucleus in TNF-alpha-stimulated human Jurkat cells at 40 uM preincubated for 2 hrs followed by TNF-alpha challenge measured after 2 to 90 mins by Western blot analysis. It counts as cell-based. Put shortly:
as §5

The target of data set [17] is T3, NF-kappa-B inhibitor alpha (Homo sapiens) (UniProt P25963).
T3 sequence (whole entry): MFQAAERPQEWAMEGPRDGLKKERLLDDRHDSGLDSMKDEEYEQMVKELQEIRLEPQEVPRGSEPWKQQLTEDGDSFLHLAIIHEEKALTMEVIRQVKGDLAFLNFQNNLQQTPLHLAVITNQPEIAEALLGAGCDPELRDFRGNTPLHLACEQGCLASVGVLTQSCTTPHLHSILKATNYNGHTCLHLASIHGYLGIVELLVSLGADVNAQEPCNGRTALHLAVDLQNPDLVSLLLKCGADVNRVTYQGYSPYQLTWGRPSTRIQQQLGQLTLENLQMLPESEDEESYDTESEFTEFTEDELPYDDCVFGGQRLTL
The data set is described as follows: Inhibition of IkappaB-alpha degradation in TNF-alpha-stimulated human Jurkat cells at 40 uM preincubated for 2 hrs followed by TNF-alpha challenge measured after 2 to 90 mins by Western blot analysis. It counts as cell-based. In outline: as §5

The source made the active and inactive calls. The rule behind the calls is not given here.

T1 sequence (Q00653 whole entry, looked up, one chain of several): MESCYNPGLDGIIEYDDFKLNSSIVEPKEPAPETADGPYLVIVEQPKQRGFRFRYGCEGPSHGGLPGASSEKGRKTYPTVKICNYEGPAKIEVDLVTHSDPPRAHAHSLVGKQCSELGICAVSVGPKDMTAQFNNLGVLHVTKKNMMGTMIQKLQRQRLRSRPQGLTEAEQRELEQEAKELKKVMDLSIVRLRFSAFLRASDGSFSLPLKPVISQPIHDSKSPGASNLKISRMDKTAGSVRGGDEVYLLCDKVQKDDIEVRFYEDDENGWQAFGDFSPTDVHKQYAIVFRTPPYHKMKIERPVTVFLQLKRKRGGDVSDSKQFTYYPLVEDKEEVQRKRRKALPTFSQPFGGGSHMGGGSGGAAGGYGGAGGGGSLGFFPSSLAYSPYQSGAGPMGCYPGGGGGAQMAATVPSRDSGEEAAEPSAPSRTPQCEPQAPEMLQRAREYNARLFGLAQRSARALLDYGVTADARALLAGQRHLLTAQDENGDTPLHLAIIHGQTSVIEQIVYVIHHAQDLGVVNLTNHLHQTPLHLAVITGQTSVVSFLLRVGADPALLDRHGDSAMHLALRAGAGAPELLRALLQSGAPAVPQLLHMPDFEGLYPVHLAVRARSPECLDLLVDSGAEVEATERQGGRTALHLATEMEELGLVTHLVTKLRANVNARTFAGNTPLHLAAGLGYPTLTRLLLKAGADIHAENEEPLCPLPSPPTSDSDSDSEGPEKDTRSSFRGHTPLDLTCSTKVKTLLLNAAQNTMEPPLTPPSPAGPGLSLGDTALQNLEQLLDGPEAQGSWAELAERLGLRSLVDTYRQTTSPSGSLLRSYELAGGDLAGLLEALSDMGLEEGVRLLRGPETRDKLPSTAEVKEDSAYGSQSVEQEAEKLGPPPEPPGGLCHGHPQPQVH
T1 sequence (Q04206 whole entry, looked up, one chain of several): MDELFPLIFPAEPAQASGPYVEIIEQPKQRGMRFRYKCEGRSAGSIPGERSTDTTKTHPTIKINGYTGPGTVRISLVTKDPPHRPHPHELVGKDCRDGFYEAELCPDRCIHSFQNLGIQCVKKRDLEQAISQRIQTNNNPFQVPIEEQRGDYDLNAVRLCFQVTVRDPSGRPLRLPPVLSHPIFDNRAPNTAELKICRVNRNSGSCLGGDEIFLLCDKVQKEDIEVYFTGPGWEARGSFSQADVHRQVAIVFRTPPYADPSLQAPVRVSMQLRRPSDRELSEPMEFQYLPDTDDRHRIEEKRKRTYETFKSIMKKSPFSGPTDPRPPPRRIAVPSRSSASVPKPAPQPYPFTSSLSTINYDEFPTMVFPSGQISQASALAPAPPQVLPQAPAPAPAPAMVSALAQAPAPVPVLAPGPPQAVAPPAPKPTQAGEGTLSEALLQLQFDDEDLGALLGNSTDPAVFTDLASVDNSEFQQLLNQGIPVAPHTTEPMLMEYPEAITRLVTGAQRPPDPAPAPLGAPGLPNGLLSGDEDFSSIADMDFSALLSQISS
Chain of Transcription factor p65 (Homo sapiens) (Q04206 whole entry): as the sequence (Q04206 whole entry, looked up, one chain of several) above

For `O=c1cc(O)c2ccccc2o1`, in data set [1], the “growth inhibition (GI)” value is “inactive”. Also, the inhibition entry in [2] is “inactive”.

For `CCC(=O)c1ccccc1O`, the “growth inhibition (GI)” value in data set [1] was “inactive”. In data set [2], the inhibition result was “inactive”.

Turning to `O=C(CC(c1c(O)c2ccccc2oc1=O)c1c(O)c2ccccc2oc1=O)c1ccccc1O`, the “growth inhibition (GI)” value in data set [3], in data set [4], in data set [5] and in data set [6] was “Active” throughout. The outcome in [7], in [8] and in [9] was Active. In addition, the Activity entry in data set [10] was “Non-toxic”. Further, the inhibition entry in data set [11], in data set [12], in [13] and in data set [14] was “Dose-dependent effect” each time. For the same molecule, the inhibition entry in data set [15], in data set [16] and in data set [17] was “Active” throughout.

The values are drawn from ChEMBL document CHEMBL3259651, “Bis(4-hydroxy-2H-chromen-2-one): synthesis and effects on leukemic cell lines proliferation and NF-κB regulation” (Bioorg Med Chem, 2014).
